Screening results as filed in PubChem.
Hits are enriched below; roughly 2.6% of the tested compounds scored in any of these assays.
Ecoli rRNA inh: inhibitors of bacterial rRNA selective over humanized ribosomes | E. coli WT GFP vs humanized-ribosome RFP mutants, fluorescence, 24 h; hits give low values; DMSO median 0, no signal -100 | GFP signal change (wild-type ribosome), % (no concentration beside the values) | 350,000 compounds, 1.6% hits | AID 720706;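 active means significant combined selectivity score with lowered wild-type GFP, culture density cut under 30%, mutant RFP and density less affected; inactive means any of these conditions unmet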
INS-1E GSIS act: primary screen for activators of insulin secretion dependent on glucose, INS-1E cells, GLuc reporter luminescence; activation, % at 16.6 µM; INS-1E GLuc reporter insulin secretion, 2-3 h; 370,000 compounds, 0.61% hits; AID 743287;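 active means lowest replicate activation of at least 40%, so every replicate reaches that level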;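 further: 0% = median of neutral control wells and 100% = median of IBMX positive control wells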
RAD52 anneal inh: blocks human RAD52 DNA annealing | recombinant RAD52 DNA annealing, FRET fluorescence | inhibition, % at 18.7 µM | 360,000 compounds, 0.46% hits | AID 651710;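 active means every replicate showing at least 50% inhibition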
RAD54 branch: inhibitors of human RAD54 branch migration | Q92698 | RAD54 Holliday junction branch migration, FAM/BHQ fluorescence | inhibition, % at 10.4 µM | 360,000 compounds, 0.14% hits | AID 602329;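 active means mean normalized replicate activity at least 40 and at least half of replicates scoring 40 or more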;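 further: 0% = median of neutral control wells and 100% = median of positive control wells; inhibitors cause a drop in the FAM fluorescence signal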
AF4-AF9 inh: MLL-AF4/AF9 protein interaction inhibition; AlphaScreen, biotin-AF4 peptide binding to FLAG-AF9; inhibition, % at 10 µM; 350,000 compounds, 0.47% hits;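 active means every replicate reaching a set inhibition limit, whatever the replicate mean, cut at about 25% in these data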;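 further: 0% = plate neutral control median and 100% = total signal loss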
Target sequence (P42568 whole entry, looked up): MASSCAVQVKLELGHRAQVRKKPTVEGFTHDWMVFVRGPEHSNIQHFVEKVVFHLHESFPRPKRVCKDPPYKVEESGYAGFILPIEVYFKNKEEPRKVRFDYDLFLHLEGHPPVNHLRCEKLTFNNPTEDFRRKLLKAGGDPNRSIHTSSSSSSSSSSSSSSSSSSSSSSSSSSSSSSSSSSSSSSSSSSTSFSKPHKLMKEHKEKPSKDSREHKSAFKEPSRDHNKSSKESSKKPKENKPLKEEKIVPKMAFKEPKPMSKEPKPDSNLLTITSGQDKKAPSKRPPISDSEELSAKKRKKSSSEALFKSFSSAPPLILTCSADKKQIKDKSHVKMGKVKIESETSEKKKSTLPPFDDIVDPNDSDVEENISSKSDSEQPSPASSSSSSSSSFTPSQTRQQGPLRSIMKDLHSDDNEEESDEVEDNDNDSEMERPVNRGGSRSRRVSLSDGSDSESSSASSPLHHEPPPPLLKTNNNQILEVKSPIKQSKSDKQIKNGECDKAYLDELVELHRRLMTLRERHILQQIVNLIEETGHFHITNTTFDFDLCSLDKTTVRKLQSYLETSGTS
E-sel inducer: induces E-selectin expression in human endothelial cells. activation, % at 7.58 µM. AID 686992. HUVEC E-selectin immunofluorescence imaging; normalized: neutral wells 0, TNF-alpha wells 100. 260,000 compounds, 0.37% hits;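 active means mean E-selectin-positive cell signal at least 10% of the positive control, reached in at least 60% of replicates, without over 20% cell loss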
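Test system – human umbilical vein endothelial cells (HUVEC), E-selectin induction · Input – 3,000 HUVEC seeded per well · Buffer or medium – EGM-2, gelatin · Compound dosing – single-point compound dose · Detection – immunofluorescence imaging · Measure – percent E-selectin-positive cells · Controls – TNF-alpha high, DMSO low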
Starred values were filed as active, the others as inactive; / = no result given; ! = not active in a repeat.

SMILES	Ecoli rRNA inh	INS-1E GSIS act	RAD52 anneal inh	RAD54 branch	AF4-AF9 inh	E-sel inducer
CC(C)(C)S(=O)N1Cc2cc(C(=O)Nc3ccc(-c4ccccc4)cc3)nc(-c3cccc(-c4cccc(F)c4)c3)c2[C@@H]1CCO (some centres undefined)	7.2	189.5*	-41.0	/	-1.7	28.9*
CC(C)C[C@@H]1COc2cccc(N3CCN(Cc4ccccc4F)CC3)c2S(=O)(=O)N1	-35.4*	-22.4	-33.8	/	4.0	0.2
C[C@@H]1CN([C@@H](C)CO)C(=O)c2cc(NS(=O)(=O)c3cn(C)cn3)ccc2O[C@H]1CN(C)CC1CC1	4.7	16.4	0.0	-22.5	-6.3	-0.1
CC1(C)Cc2c(c(-c3ccco3)nc3sc4c(NCCO)ncnc4c23)CO1	-5.1	87.8*	-8.7	/	-0.8	/
Cc1ccccc1C(=O)N1CCC(C(=O)NN2C(=O)NC3(CCCCC3)C2=O)CC1	/	/	-8.9	0.8	-2.4	264.2*
Clc1cccc(-c2noc3ncnc(Nc4ccc5c(c4)OCO5)c23)c1	-21.6*	6.1	-8.7	3.9	0.4	0.0
S=C(NCCc1ccccc1)N1CCc2ccccc2C1	-21.9*	-6.3	-11.8	/	1.1	/
COC(=O)C[C@@H]1CC[C@@H]2[C@H](COc3ccc(NC(=O)C4CC4)cc3C(=O)N2C)O1	4.2	3.1	2.4	1.4	-0.3	-0.1
CSc1ncnc2c1cnn2-c1ccc(C)cc1C	-5.5	8.7	-5.1	/	-3.8	-1.1
O=C(N/N=C/c1ccncc1)c1ccc(-n2cccc2)cc1	4.9	3.6	-24.7	-2.5	-28.0	-1.8
O=C(CSc1nc2cc(Cl)ccc2s1)c1ccco1	-21.1*	0.3	-54.9	-3.7	0.8	/
Cc1ncc(CO)c(/C=N/NC(=O)c2ccc(O)cc2)c1O	/	-1.4	/	5.9	/	/
O=C(O)C[C@H]1C[C@H]2c3cc(NC(=O)Cc4ccncc4)ccc3O[C@H]2[C@H](CO)O1	1.8	4.8	-9.1	/	-1.5	0.1
Cc1ccc(S(=O)(=O)N(C)C[C@H]2OCCCC[C@H](C)Oc3ccc(NC(=O)Nc4c(C)noc4C)cc3C(=O)N([C@H](C)CO)C[C@@H]2C)cc1	-1.6	0.9	-17.4	5.1	1.9	/
CCCCOC(=O)C[N+](C)(C)CCOC1CC2CCC1(C)C2(C)C (centres undefined)	-54.4	-12.4	21.9	12.2	-0.5	/
CCn1c(=O)c2cc(C(=O)NCC(OC)OC)sc2c2ccccc21	-2.8	-9.1	-8.9	-6.2	-0.7	65.6*
C[C@@H]1CN([C@@H](C)CO)C(=O)c2cccc(NS(=O)(=O)c3ccc(Cl)cc3)c2O[C@H]1CN(C)S(=O)(=O)c1cn(C)cn1	2.6	11.7	/	/	/	5.3
C[C@@H]1CN([C@@H](C)CO)C(=O)Cc2cc(N(C)C)ccc2O[C@@H]1CN(C)C(=O)Nc1ccc(F)cc1	1.8	7.8	-6.9	4.1	-1.5	-4.0
C[C@H](CO)N1C[C@H](C)[C@@H](CN(C)C(=O)C2CC2)Oc2ncc(/C=C/c3ccccc3)cc2C1=O	-2.5	-8.6	/	/	/	-0.1
CCOC(=O)c1cnc2c(c(C)nn2C)c1Oc1ccccc1F	-31.9*	/	-7.8	/	3.8	/
COc1ccc(CNC(=O)N(C)C[C@@H]2OCc3ccccc3-c3c(n(C)c4ccccc34)C(=O)N([C@@H](C)CO)C[C@@H]2C)cc1	-19.1*!	-11.8	-3.2	/	2.6	-6.2
CCOC(=O)c1csc(-c2ccc(OC)c(OC)c2)n1	0.1	50.5*	7.3	/	-5.0	/
CCn1c(SCc2cc(=O)[nH]c3ccccc23)nc2c1c(=O)n(C)c(=O)n2C	/	49.4*	/	/	/	/
